Measurements published in ChEMBL document CHEMBL4020818, “Novel Sigma Receptor Ligand-Nitric Oxide Photodonors: Molecular Hybrids for Double-Targeted Antiproliferative Effect” (J Med Chem, 2017).
Calls of active or inactive are those of the source.

Columns and labels:
[1] = target: Sigma non-opioid intracellular receptor 1 (Cavia porcellus, UniProt Q60492); assay: Displacement of [3H]-(+)-pentazocine from sigma 1 receptor in guinea pig brain membranes after 150 mins by liquid scintillation counting method; assay type: cell membranes, Membrane
How it was run: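 Separated by filtration on PEI-presoaked GF/B filters, washed with ice-cold buffer, counted by liquid scintillation.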

[2] = target: Sigma intracellular receptor 2 (Homo sapiens, UniProt Q5BJF2); assay: Displacement of [3H]-DTG from sigma 2 receptor (unknown origin) after 120 mins by liquid scintillation counting method
[3] = Selectivity ratio of Ki for sigma 1 receptor in guinea pig brain membranes to Ki for sigma 2 receptor (unknown origin); assay type: cell membranes
[4] = Solubility of the compound in water/methanol (1:1) mixture; assay type: physicochemical; conditions: buffer
[5] = Stability of the compound in water/methanol (1:1) mixture assessed as nitric oxide release under dark condition at 50 uM by amperometric detection method; assay type: physicochemical; conditions: buffer
[6] = Stability of the compound in water/methanol (1:1) mixture assessed as nitric oxide release under light irradiation at 50 uM by amperometric detection method; assay type: physicochemical; conditions: buffer
[7] = Dark toxicity in human MCF7 cells assessed as decrease in cell viability after 24 hrs by MTT assay; assay type: cell-based
How it was run: (§1)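 Cells seeded at 10 × 10^3 per well, grown 24 h, then exposed in the dark for 24 h at 37 °C to compound (DMSO stock diluted in medium), top concentration 100 µM. MTT 0.5% added for 4 h, formazan dissolved in DMSO, read at 550 nm. Viability is expressed relative to untreated controls. EC50 comes from a variable-slope sigmoidal fit; quadruplicate wells, mean ± SEM.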

[8] = Dark toxicity in human A2058 cells assessed as decrease in cell viability after 24 hrs by MTT assay; assay type: cell-based; how it was run: as §1
[9] = Dark toxicity in human NCTC-2544 cells assessed as decrease in cell viability after 24 hrs by MTT assay; assay type: cell-based; how it was run: as §1
MCF7 [10] = assay: Phototoxicity in human MCF7 cells assessed as decrease in cell viability at 10 to 50 uM preincubated for 24 hrs followed by light irradiation for 15 mins by MTT assay; assay type: functional, cell-based
How it was run: (§2)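 Cells preincubated 24 h with graded compound concentrations, medium then replaced with phenol red-free medium. Irradiated 15 min with a 150 W Xe lamp through a 390 nm cutoff filter; untreated cells also irradiated. Viability by MTT (0.5%, 4 h, DMSO, 550 nm) as percent of untreated controls; quadruplicate wells, mean ± SD.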

NCTC-2544 [11] = assay: Phototoxicity in human NCTC-2544 cells assessed as decrease in cell viability at 10 to 50 uM preincubated for 24 hrs followed by light irradiation for 15 mins by MTT assay; assay type: cell-based; conditions: nctc-2544, 0.25 h; how it was run: as §2
NCTC-2544 [12] = assay: Dark toxicity in human NCTC-2544 cells assessed as decrease in cell viability at 10 to 50 uM after 24 hrs by MTT assay; assay type: cell-based; conditions: nctc-2544, 24 h
How it was run: (§3)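 Dark arm of the light experiments. Cells were seeded at 10 × 10^3 per well, precultured 24 h, then incubated 24 h at 37 °C with graded compound concentrations without irradiation. Viability was read by MTT (0.5%, 4 h, DMSO, 550 nm) as percent of untreated controls; quadruplicate wells, mean ± SD.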

[13] = Stability in human MCF7 cells assessed as nitric oxide release under light irradiation at 50 uM preincubated for 24 hrs followed by light irradiation for 15 mins by DCF-DA dye-based fluorescence microscopic method; assay type: ADME, cell-based; conditions: mcf7, 0.25 h
How it was run: (§4)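 Cells plated on glass coverslips at 50,000, attached overnight, serum-starved 24 h, then treated with compound for 24 h. Loaded with 10 µM DCF-DA for 1 h, washed in PBS, irradiated in phenol red-free medium (Xe lamp, 390 nm cutoff, 15 min). Fixed in 4% PFA and imaged by fluorescence microscopy at 10x and 40x, dark versus light.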

[14] = Stability in human MCF7 cells assessed as nitric oxide release under light irradiation at 50 uM preincubated for 24 hrs followed by light irradiation for 15 mins by Griess assay; assay type: ADME, cell-based; conditions: mcf7, 0.25 h
How it was run: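 After 50 µM compound treatment and irradiation (or dark control), cells were pelleted and lysed in hypotonic solution. Supernatant mixed 1:1 with Griess reagent, 30 min at 37 °C in the dark, absorbance read at 545 nm. Normalised to protein content; total nitrite quantified against a sodium nitrite standard.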

A2058 [15] = assay: Phototoxicity in human A2058 cells assessed as decrease in cell viability at 10 to 25 uM preincubated for 24 hrs followed by light irradiation for 15 mins by MTT assay; assay type: functional, cell-based
How it was run: (§5)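 Cells seeded at 10 × 10^3 per well and grown 24 h. Compound from DMSO stock, diluted in medium, incubated 24 h at 37 °C. Medium then swapped for phenol red-free medium and cells irradiated 15 min (150 W Xe lamp, 390 nm cutoff). MTT (0.5%) for 4 h, formazan in DMSO, OD 550 nm; viability as % of untreated controls. Quadruplicate wells, ≥2 repeats.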

A2058 [16] = assay: Phototoxicity in human A2058 cells assessed as decrease in cell viability at 50 uM preincubated for 24 hrs followed by light irradiation for 15 mins by MTT assay; assay type: functional, cell-based; how it was run: as §5
[17] = Stability of the compound in water/methanol (1:1) mixture assessed as nitric oxide release under light irradiation by amperometric detection method; assay type: physicochemical; conditions: buffer
MCF7 [18] = assay: Dark toxicity in human MCF7 cells assessed as decrease in cell viability at 10 to 50 uM after 24 hrs by MTT assay; assay type: cell-based; conditions: mcf7, 24 h; how it was run: as §3
A2058 [19] = assay: Phototoxicity in human A2058 cells assessed as decrease in cell viability at 10 to 50 uM preincubated for 24 hrs followed by light irradiation for 15 mins by MTT assay; assay type: functional, cell-based; how it was run: as §2
A2058 [20] = assay: Dark toxicity in human A2058 cells assessed as decrease in cell viability at 10 to 50 uM after 24 hrs by MTT assay; assay type: cell-based; conditions: a2058, 24 h; how it was run: as §3
MCF7 [21] = assay: Phototoxicity in human MCF7 cells assessed as decrease in cell viability at 0.01 to 10 uM preincubated for 24 hrs followed by light irradiation for 15 mins by MTT assay; assay type: functional, cell-based; how it was run: as §2
MCF7 [22] = assay: Dark toxicity in human MCF7 cells assessed as decrease in cell viability at 0.01 to 10 uM after 24 hrs by MTT assay; assay type: cell-based; conditions: mcf7, 24 h; how it was run: as §3
A2058 [23] = assay: Phototoxicity in human A2058 cells assessed as decrease in cell viability at 1 to 10 uM preincubated for 24 hrs followed by light irradiation for 15 mins by MTT assay; assay type: functional, cell-based; how it was run: as §2
NCTC-2544 [24] = assay: Phototoxicity in human NCTC-2544 cells assessed as decrease in cell viability at 0.01 to 10 uM preincubated for 24 hrs followed by light irradiation for 15 mins by MTT assay; assay type: cell-based; conditions: nctc-2544, 0.25 h; how it was run: as §2
NCTC-2544 [25] = assay: Dark toxicity in human NCTC-2544 cells assessed as decrease in cell viability at 0.01 to 10 uM after 24 hrs by MTT assay; assay type: cell-based; conditions: nctc-2544, 24 h; how it was run: as §3
[26] = Stability in human MCF7 cells assessed as nitric oxide release under light irradiation at 10 uM preincubated for 24 hrs followed by light irradiation for 15 mins by DCF-DA dye-based fluorescence microscopic method; assay type: ADME, cell-based; conditions: mcf7, 0.25 h; how it was run: as §4
[27] = Stability in human A2058 cells assessed as nitric oxide release under light irradiation at 10 uM preincubated for 24 hrs followed by light irradiation for 15 mins by DCF-DA dye-based fluorescence microscopic method; assay type: ADME, cell-based; conditions: a2058, 0.25 h; how it was run: as §4

Sequence of Sigma non-opioid intracellular receptor 1 (Q60492 whole entry): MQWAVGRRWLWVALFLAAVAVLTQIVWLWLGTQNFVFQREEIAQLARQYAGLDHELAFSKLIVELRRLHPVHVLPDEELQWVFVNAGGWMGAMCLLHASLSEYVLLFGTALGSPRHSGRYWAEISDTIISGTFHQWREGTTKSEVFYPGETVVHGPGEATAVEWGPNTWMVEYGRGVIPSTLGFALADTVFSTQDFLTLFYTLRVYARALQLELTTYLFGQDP
Sequence of Sigma intracellular receptor 2 (Q5BJF2 whole entry): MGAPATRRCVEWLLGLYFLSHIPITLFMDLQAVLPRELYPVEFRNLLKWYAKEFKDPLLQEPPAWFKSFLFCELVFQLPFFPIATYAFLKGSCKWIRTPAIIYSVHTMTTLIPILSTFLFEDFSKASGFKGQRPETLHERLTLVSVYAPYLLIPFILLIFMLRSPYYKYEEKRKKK

SMILES	Ki [1]	Ki [2]	Ratio Ki [3]	solubility [4]	EC50 at 24 h ([7]; read-out: EC50)	EC50 at 24 h ([7]; read-out: pEC50 (converted))	EC50 at 24 h ([8]; read-out: EC50)	EC50 at 24 h ([8]; read-out: pEC50 (converted))	EC50 at 24 h ([9]; read-out: EC50)	EC50 at 24 h ([9]; read-out: pEC50 (converted))	Stability [17]	also measured
COc1cc2c(cc1OC)CN(CCCCCNc1ccc([N+](=O)[O-])c(C(F)(F)F)c1)CC2	0.0394 µM	0.0255 µM	1.55	Soluble	> 100 µM	> 100 µM	> 100 µM	> 100 µM	> 100 µM	> 100 µM	–	Stability [5]: Stable; Stability [6]: Unstable; Activity (MCF7 [10]): Active; Activity (NCTC-2544 [11]): Non-Toxic; Activity (NCTC-2544 [12]): Non-Toxic; Stability [13]: Unstable; Stability [14]: Unstable; Activity (A2058 [15]): inactive; Activity (A2058 [16]): Active
COc1cccc2c1C(=O)c1c(O)c3c(c(O)c1C2=O)C[C@@](O)(C(=O)CO)C[C@@H]3O[C@H]1C[C@H](N)[C@H](O)[C@H](C)O1 [DOXORUBICIN]	–	–	–	–	15.3 µM	15.5 µM	6.5 µM	6.46 µM	32.5 µM	32.4 µM	–	–
O=[N+]([O-])c1ccc(NCCCCN2CCC(Cc3ccccc3)CC2)cc1C(F)(F)F	0.02 µM	0.0084 µM	2.38	Soluble	–	–	–	–	–	–	Unstable	–
COc1cc2c(cc1OC)CN(CCCCNc1ccc([N+](=O)[O-])c(C(F)(F)F)c1)CC2	0.0378 µM	0.023 µM	1.64	Soluble	–	–	–	–	–	–	Unstable	–
COc1cc2c(cc1OC)CN(CCNc1ccc([N+](=O)[O-])c(C(F)(F)F)c1)CC2	3.92 µM	0.0238 µM	164	Soluble	> 100 µM	> 100 µM	> 100 µM	> 100 µM	> 100 µM	> 100 µM	Unstable	Activity (MCF7 [10]): Active; Activity (MCF7 [18]): Non-Toxic; Activity (A2058 [19]): inactive; Activity (A2058 [20]): Non-Toxic; Activity (NCTC-2544 [11]): Non-Toxic; Activity (NCTC-2544 [12]): Non-Toxic; Stability [13]: Unstable; Stability [14]: Unstable
O=[N+]([O-])c1ccc(NCCN2CCC(Cc3ccccc3)CC2)cc1C(F)(F)F	0.0407 µM	0.0761 µM	0.53	Soluble	–	–	–	–	–	–	Unstable	–
COc1cc2c(cc1OC)CN(CCCNc1ccc([N+](=O)[O-])c(C(F)(F)F)c1)CC2	0.212 µM	0.0162 µM	13.1	Soluble	–	–	–	–	–	–	Unstable	–
O=[N+]([O-])c1ccc(NCCCCCN2CCC(Cc3ccccc3)CC2)cc1C(F)(F)F	0.0404 µM	0.024 µM	1.68	Soluble	14.9 µM	14.8 µM	14.2 µM	14.1 µM	15 µM	15.1 µM	Unstable	Activity (MCF7 [21]): Active; Activity (MCF7 [22]): Non-Toxic; Activity (A2058 [23]): Active; Activity (NCTC-2544 [24]): Non-Toxic; Activity (NCTC-2544 [25]): Non-Toxic; Stability [26]: Unstable; Stability [27]: Unstable
O=[N+]([O-])c1ccc(NCCCN2CCC(Cc3ccccc3)CC2)cc1C(F)(F)F	0.0416 µM	0.0223 µM	1.87	Soluble	–	–	–	–	–	–	Unstable	–
